Assays:
[1] = Antiviral activity against Bovine viral diarrhea virus 1-NADL ATCC VR-534 infected in MDBK cells assessed as protection from virus-induced cytopathogenicity after 3 to 4 days by MTT method; assay type: functional, cell-based; conditions: Bovine viral diarrhea virus isolates and strains, ATCC VR-534, MDBK
Summary of the method: (§1)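 Confluent monolayers grown overnight (BHK-21 at 5×10⁴ cells/well for YFV and Reo-1; MDBK at 3×10⁴ cells/well for BVDV). Infection at m.o.i. 0.01 for 2 h in maintenance MEM-Earle with 0.5% inactivated FBS, then serial compound dilutions added. Viability read by MTT after 3–4 days at 37 °C. EC50 taken from linear regression against untreated controls.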

[2] = Cytotoxicity against mock-infected bovine MDBK cells assessed as reduction in proliferation after 72 hrs by MTT method; assay type: cell-based, Bos taurus; conditions: cattle
Summary of the method: (§2)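 MDBK and BHK cells seeded at 6 × 10⁵ and 1 × 10⁶ cells/mL respectively. Medium was MEM-Earle with L-glutamine, 1 mM pyruvate and kanamycin, plus 10% horse serum (MDBK) or 10% FBS (BHK). Cells exposed to serial compound dilutions at 37 °C, 5% CO₂; MTT viability read at 72 h. CC50 by linear regression versus untreated controls.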

[3] = Cytotoxicity against mock-infected human MT4 cells assessed as reduction in proliferation after 96 hrs by MTT method; assay type: cell-based
Summary of the method: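 Exponentially growing MT-4 cells seeded at 1 × 10⁵ cells/mL in RPMI-1640 with 10% FBS, penicillin and streptomycin. Held 96 h at 37 °C, 5% CO₂ with or without serial compound dilutions; viability by MTT. Compounds dissolved in DMSO at 100 mM stock, then diluted in medium. CC50 by linear regression.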

[4] = system: Human immunodeficiency virus 1; test: Antiviral activity against HIV-13B infected in MT4 cells assessed as protection from virus-induced cytopathogenicity after 4 days by MTT method; assay type: functional, organism-based; conditions: Human immunodeficiency virus 1, 3B, MT4, 96 h
Summary of the method: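 HIV-1 IIIB, taken from persistently infected H9/IIIB supernatant. MT-4 cells (1×10⁴/well) in RPMI with serial compound dilutions, infected with 100 CCID50 (m.o.i. 0.01). Viability by MTT after 4 days at 37 °C. EC50 = 50% protection from cytopathogenicity, by linear regression against untreated controls. Compounds kept as 100 mM DMSO stocks, diluted in medium.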

[5] = Cytotoxicity against mock-infected hamster BHK21 cells assessed as reduction in proliferation after 72 hrs by MTT method; assay type: cell-based, Mesocricetus auratus, BHK-21; summary of the method: as §2
Yellow fever virus = test: Antiviral activity against Yellow fever virus 17D Stamaril Pasteur J07B01 infected in BHK21 cells assessed as protection from virus-induced cytopathogenicity after 3 to 4 days by MTT method; assay type: functional, cell-based; conditions: Stamaril Pasteur J07B01, BHK-21; summary of the method: as §1
[6] = Antiviral activity against Simian virus 12 3651 (ATCC VR- 214) infected in BHK21 cells assessed as protection from virus-induced cytopathogenicity after 3 to 4 days by MTT method; assay type: functional, cell-based; conditions: BHK-21; summary of the method: as §1
[7] = Cytotoxicity against mock-infected African green monkey Vero 76 cells assessed as reduction in proliferation after 48 to 96 hrs by MTT method; assay type: cell-based; conditions: chlorocebus sabaeus, Vero 76 cells (mock-infected)
Summary of the method: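 Vero-76 cells seeded at 4 × 10⁵ cells/mL in D-MEM with L-glutamine, kanamycin and 10% FBS. Incubated at 37 °C, 5% CO₂, with or without serial dilutions of compound; viability read by MTT after 48–96 h. Run in parallel with antiviral assays. CC50 obtained by linear regression of % of untreated control.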

Coxsackievirus B5 = test: Antiviral activity against Coxsackievirus B5 Faulkner (ATCC VR-185) infected in Vero 76 cells after 3 days by plaque reduction assays; assay type: functional, organism-based; conditions: Enterovirus B, Vero 76, 72 h
[8] = system: Human poliovirus 1 strain Sabin; test: Antiviral activity against Poliovirus 1 strain Sabin ATCC VR-1562 infected in Vero 76 cells after 2 days by plaque reduction assays; assay type: functional, organism-based; conditions: Enterovirus C, ATCC VR-1562, Vero 76, 48 h
[9] = Antiviral activity against Human respiratory syncytial virus A2 ATCC VR-1540 infected in Vero 76 cells after 5 days by plaque reduction assays; assay type: functional, cell-based; conditions: ATCC VR-1540, Vero 76, 120 h
[10] = system: Vesicular stomatitis Indiana virus; test: Antiviral activity against Vesicular stomatitis Indiana virus ATCC VR 158 infected in Vero 76 cells after 2 days by plaque reduction assays; assay type: functional, organism-based; conditions: ATCC VR 158, Vero 76, 48 h
[11] = Antiviral activity against Vaccinia virus Lister ATCC VR-1549 infected in Vero 76 cells after 3 days by plaque reduction assays; assay type: functional, cell-based; conditions: ATCC VR-1549, Vero 76, 72 h
Human alphaherpesvirus 1 = test: Antiviral activity against Human herpesvirus 1 strain KOS ATCC VR- 1493 infected in Vero 76 cells after 3 days by plaque reduction assays; assay type: functional, organism-based; conditions: Human alphaherpesvirus 1, KOS ATCC VR1493, Vero 76, 72 h

SMILES	EC50 [1]	CC50 at 72 h [2]	CC50 at 96 h [3]	EC50 [4]	CC50 at 72 h [5]	EC50 (Yellow fever virus)	EC50 [6]	CC50 [7]	EC50 (Coxsackievirus B5)	EC50 [8]	EC50 [9]	EC50 [10]	EC50 [11]	EC50 (Human alphaherpesvirus 1)
CC(=O)c1ccc(-c2nc3ccncc3[nH]2)cc1	7 µM	> 100 µM	> 100 µM	> 100 µM	> 100 µM	> 100 µM	> 100 µM	> 100 µM	> 100 µM	> 100 µM	> 100 µM	> 100 µM	> 100 µM	> 100 µM
N#Cc1ccc(/C=N/c2cc3cccnc3c(Cl)c2N)cc1	2 µM	> 100 µM	46 µM	> 100 µM	> 100 µM	> 100 µM	> 100 µM	> 100 µM	46 µM	> 100 µM	26 µM	> 100 µM	> 100 µM	> 100 µM
Nc1c(/N=C/c2ccc(C(F)(F)F)cc2)cc2cccnc2c1Cl	14 µM	> 100 µM	49 µM	> 100 µM	> 25 µM	> 25 µM	> 25 µM	90 µM	29 µM	57 µM	12 µM	> 90 µM	> 90 µM	> 100 µM
Nc1c(/N=C/c2ccc([N+](=O)[O-])cc2)cc2cccnc2c1Cl	1.7 µM	> 100 µM	53 µM	> 100 µM	> 100 µM	> 100 µM	> 100 µM	> 100 µM	> 100 µM	> 100 µM	14 µM	> 100 µM	88 µM	> 100 µM
Nc1c(/N=C/c2ccc(C(F)(F)F)c([N+](=O)[O-])c2)cc2cccnc2c1Cl	11 µM	> 100 µM	20 µM	> 100 µM	> 100 µM	> 75 µM	> 100 µM	90 µM	16 µM	22 µM	> 90 µM	> 90 µM	> 90 µM	> 100 µM
C[C@@]1(O)[C@H](O)[C@@H](CO)O[C@H]1n1ccc(N)nc1=O	–	–	–	–	–	> 100 µM	16 µM	–	–	–	–	–	–	–
C[C@@]1(O)[C@H](O)[C@@H](CO)O[C@H]1n1cnc2c(=O)[nH]c(N)nc21 [2'-B-METHYL-GUANOSINE]	1.1 µM	> 100 µM	–	–	> 100 µM	–	–	–	–	–	–	–	–	–
C#C[C@@]1(O)[C@H](O)[C@@H](CO)O[C@H]1n1ccc(N)nc1=O [2'-ETHYNYL-D-CYTIDINE]	–	–	–	–	–	–	–	> 100 µM	–	23 µM	–	–	–	–
O=c1cnn([C@@H]2O[C@H](CO)[C@@H](O)[C@H]2O)c(=O)[nH]1 [6-AZAURIDINE]	–	–	–	–	–	–	–	≥ 12.5 µM	–	–	1.2 µM	–	–	–
Nc1nc2c(ncn2COCCO)c(=O)[nH]1 [ACYCLOVIR]	–	–	–	–	–	–	–	> 100 µM	–	–	–	–	–	–
Nc1ccn(C[C@@H](CO)OCP(=O)(O)O)c(=O)n1 [CIDOFOVIR]	–	–	–	–	–	–	–	> 100 µM	–	–	–	–	19 µM	–

From ChEMBL document CHEMBL3352401, “Synthesis and antiviral activity of new phenylimidazopyridines and N-benzylidenequinolinamines derived by molecular simplification of phenylimidazo[4,5-g]quinolines” (Eur J Med Chem, 2014)
